Laboratory results published in ChEMBL document CHEMBL1125733, “Fluoronaphthyridines and -quinolones as antibacterial agents. 3. Synthesis and structure-activity relationships of new 1-(1,1-dimethyl-2-fluoroethyl), 1-[1-methyl-1-(fluoromethyl)-2-fluoroethyl], and 1-[1,1-(difluoromethyl)-2-fluoroethyl] substituted derivatives” (J Med Chem, 1991).
In brackets after ≈: the same amount, converted by molar mass.

Columns and labels:
Morganella morganii = test: In vitro antibacterial activity against Morganella morganii A 15153; type: functional
Klebsiella pneumoniae = test: In vitro antibacterial activity against Klebsiella pneumoniae A 9664; type: functional
Staphylococcus aureus [1] = test: In vitro antibacterial activity (minimum inhibitory concentration, MIC) against Staphylococcus aureus A 9537.; type: functional
Pseudomonas aeruginosa [2] = test: Compound was tested in vitro for its antibacterial activity (minimum inhibitory concentration, MIC) against Pseudomonas aeruginosa A 9843; type: functional
Serratia marcescens = test: In vitro antibacterial activity (minimum inhibitory concentration) against Serratia marcescens A 20019.; type: functional
Escherichia coli [3] = test: In vitro antibacterial activity against Escherichia coli A 15119; type: functional
Enterococcus faecalis [4] = test: Compound was tested in vitro for its antibacterial activity (minimum inhibitory concentration) against Enterococcus faecalis A 9809 (gram positive).; type: functional
Proteus mirabilis = test: In vitro antibacterial activity (minimum inhibitory concentration, MIC) against Proteus mirabilis A 9900; type: functional
Enterobacter cloacae = test: In vitro antibacterial activity against Enterobacter cloacae A 9656; type: functional
Mus musculus [5] = test: Compound was evaluated in vivo in urine sample collected over 24 hours for its concentration after 40 mg/kg intramuscular administration to mice; type: functional
Outline: (§1)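 Mice were dosed at 40 mg/kg, either orally with a blunt needle and syringe or intramuscularly, with separate groups for each route. Blood was drawn from the orbital sinus at 5, 15, 30, 60, 120 and 180 min. Urine was pooled over 24 h. Drug levels were measured by agar disk diffusion microbioassay with Salmonella enteritidis A9531 as the assay organism.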

in vivo [6] = conditions: mouse, blood, po, 40 mg/kg
[7] = Compound was evaluated in vivo in blood samples from the orbital sinus for its concentration after an intramuscular administration of 40 mg/kg in mice; type: ADME, organism-based; parameters: dose 40 mg/kg, route intramuscular; conditions: mouse, im; outline: as §1
Haemophilus influenzae = test: In vitro antibacterial activity against Haemophilus influenzae A 21515; type: functional
Canis familiaris [8] = species on record: Canis familiaris; conditions: dog, in vivo, po, 25 mg/kg
[9] = Compound was tested for the dose to protect 50% of mice from lethal infection against Streptococcus pneumoniae after peroral administration to OF1-strain of female Swiss mice.; type: functional; conditions: po, read-out: PD50
Outline: (§2)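 Compounds dissolved in sterile water and given orally to female OF1 Swiss mice weighing 18-25 g, five mice per group.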

Bacteroides fragilis = test: Compound was tested in vitro for its antibacterial activity (minimum inhibitory concentration) against Bacteroides fragilis A 22862.; type: functional; conditions: A22862
[10] = Compound was evaluated in vivo in blood samples from the orbital sinus for its half life after 40 mg/kg of intramuscular administration in mice.; type: ADME, organism-based; parameters: dose 40 mg/kg, route intramuscular; conditions: mouse, im
Mus musculus [11] = test: Compound was evaluated in vivo in urine sample collected over 24 hours for its concentration after 40 mg/kg peroral administration to mice; type: functional; conditions: route oral; outline: as §1
Mus musculus [12] = test: Compound was evaluated in vivo in blood samples from the orbital sinus for its concentration using Area under the time-concentration curve after 40 mg/kg intramuscular administration to mice; type: ADME, organism-based; parameters: dose 40 mg/kg, route intramuscular; conditions: im; outline: as §1
in vivo [13] = conditions: dog, po, 25 mg/kg
Pseudomonas aeruginosa [14] = test: Compound was tested for the dose to protect 50% of mice from lethal infection against Pseudomonas aeruginosa A9843 after peroral administration to OF1-strain of female Swiss mice.; type: functional; conditions: po, read-out: PD50; outline: as §2
Staphylococcus aureus [15] = test: Compound was tested for the dose to protect 50% of mice from lethal infection against Staphylococcus aureus A 9606 after peroral administration to OF1-strain of female Swiss mice.; type: functional; conditions: po, read-out: PD50; outline: as §2
Enterococcus faecalis [16] = test: In vitro antibacterial activity against Enterococcus faecalis A 9809; type: functional
Staphylococcus aureus [17] = test: In vitro antibacterial activity against Staphylococcus aureus A 24227; type: functional
Escherichia coli [18] = test: Compound was tested for the dose to protect 50% of mice from lethal infection against Escherichia coli A 15119 after peroral administration to OF1-strain of female Swiss mice.; type: functional; conditions: po, read-out: PD50; outline: as §2
in vivo [19] = conditions: dog, po, 25 mg/kg; remark: listed apart in the source
Streptococcus pneumoniae = test: In vitro antibacterial activity against Streptococcus pneumoniae A 9585; type: functional
Canis familiaris [20] = test: Compound was evaluated in vivo in urine sample collected over 24 hours for its concentration after 25 mg/kg peroral administration to dogs.; conditions: route oral
in vivo [21] = conditions: mouse, po, 40 mg/kg
Mus musculus [22] = species on record: Mus musculus; conditions: in vivo, po, 40 mg/kg
[23] = Compound was evaluated in vivo in blood samples from the orbital sinus for its concentration after a intramuscular administration 40 mg/kg in mice; type: ADME, organism-based; parameters: dose 40 mg/kg, route intramuscular; conditions: mouse, im; outline: as §1

Row | SMILES | MIC (Morganella morganii) | MIC (Klebsiella pneumoniae) | MIC (Staphylococcus aureus [1]) | MIC (Pseudomonas aeruginosa [2]) | MIC (Serratia marcescens) | MIC (Escherichia coli [3]) | MIC (Proteus mirabilis) | MIC (Enterobacter cloacae) | UR (Mus musculus [5]) | MIC (Haemophilus influenzae) | ED50 [9] | MIC (Bacteroides fragilis) | UR (Mus musculus [11]) | AUC (Mus musculus [12]) | Cmax (in vivo [13]) | ED50 (Pseudomonas aeruginosa [14]) | MIC (Enterococcus faecalis [16]) | MIC (Staphylococcus aureus [17]) | MIC (Streptococcus pneumoniae) | UR (Canis familiaris [20]) | also measured
1 | CC(C)(C)n1cc(C(=O)O)c(=O)c2cc(F)c(N3C[C@H]4CC3CN4)cc21 | 2 µg/mL (≈ 5.56 µM) | 0.13 µg/mL (≈ 0.362 µM) | 0.5 µg/mL (≈ 1.39 µM) | 0.5 µg/mL (≈ 1.39 µM) | 4 µg/mL (≈ 11.1 µM) | 0.5 µg/mL (≈ 1.39 µM) | 4 µg/mL (≈ 11.1 µM) | 0.25 µg/mL (≈ 0.696 µM) | – | – | – | – | – | – | – | – | – | – | – | – | MIC (Enterococcus faecalis [4]): 2 µg/mL (≈ 5.56 µM)
2 | CC(C)(C)n1cc(C(=O)O)c(=O)c2cc(F)c(N3C[C@H]4C[C@@H]3CN4)nc21 | 0.06 µg/mL (≈ 0.166 µM) | 0.016 µg/mL (≈ 0.0444 µM) | 0.03 µg/mL (≈ 0.0832 µM) | 0.25 µg/mL (≈ 0.694 µM) | 0.06 µg/mL (≈ 0.166 µM) | 0.008 µg/mL (≈ 0.0222 µM) | 0.06 µg/mL (≈ 0.166 µM) | 0.016 µg/mL (≈ 0.0444 µM) | 39% | 0.03 µg/mL (≈ 0.0832 µM) | 29.7 mg/kg | 4 µg/mL (≈ 11.1 µM) | 34% | 25 µg·h/mL | 5600 ng/mL | 4.7 mg/kg | 0.5 µg/mL (≈ 1.39 µM) | 0.03 µg/mL (≈ 0.0832 µM) | 0.13 µg/mL (≈ 0.361 µM) | 20% | half-life (in vivo [6]): 96 min; Cmax [7]: 13000 ng/mL; AUC (Canis familiaris [8]): 55 µg·h/mL; half-life [10]: 95 min; ED50 (Staphylococcus aureus [15]): 1.6 mg/kg; ED50 (Escherichia coli [18]): 1.8 mg/kg; half-life (in vivo [19]): 270 min; S: 80 µg/mL; Cmax (in vivo [21]; blood): 10000 ng/mL; AUC (Mus musculus [22]): 14 µg·h/mL
3 | O=C(O)c1cn(C2CC2)c2cc(N3CCNCC3)c(F)cc2c1=O [CIPROFLOXACIN] | – | 0.06 µg/mL (≈ 0.181 µM) | 0.06 µg/mL (≈ 0.181 µM) | – | 0.03 µg/mL (≈ 0.0905 µM) | – | 0.008 µg/mL (≈ 0.0241 µM) | – | 46% | 0.03 µg/mL (≈ 0.0905 µM) | > 69 mg/kg | 4 µg/mL (≈ 12.1 µM) | 30% | 21 µg·h/mL | 3000 ng/mL | 2.6 mg/kg | 0.5 µg/mL (≈ 1.51 µM) | 0.13 µg/mL (≈ 0.392 µM) | 0.25 µg/mL (≈ 0.754 µM) | 17% | Cmax [7]: 15000 ng/mL; ED50 (Staphylococcus aureus [15]): 31 mg/kg; ED50 (Escherichia coli [18]): 0.4 mg/kg; Cmax (in vivo [21]; in vivo): 6000 ng/mL; AUC (Mus musculus [22]): 7 µg·h/mL
4 | CC(C)(C)n1cc(C(=O)O)c(=O)c2cc(F)c(N3CC[C@H](N)C3)nc21 | 0.13 µg/mL (≈ 0.373 µM) | 0.03 µg/mL (≈ 0.0861 µM) | 0.004 µg/mL (≈ 0.0115 µM) | 0.25 µg/mL (≈ 0.718 µM) | 0.25 µg/mL (≈ 0.718 µM) | 0.016 µg/mL (≈ 0.0459 µM) | 0.13 µg/mL (≈ 0.373 µM) | 0.03 µg/mL (≈ 0.0861 µM) | – | – | > 25 mg/kg | 1 µg/mL (≈ 2.87 µM) | 10% | – | – | – | 0.06 µg/mL (≈ 0.172 µM) | 0.002 µg/mL (≈ 0.00574 µM) | 0.008 µg/mL (≈ 0.023 µM) | 9% | ED50 (Escherichia coli [18]): 1.2 mg/kg
5 | CC(C)(CF)n1cc(C(=O)O)c(=O)c2cc(F)c(N3CC[C@H](N)C3)cc21.CS(=O)(=O)O | 0.002 µg/mL | 0.004 µg/mL | 0.03 µg/mL | 0.13 µg/mL | 0.016 µg/mL | 0.002 µg/mL | 0.004 µg/mL | 0.004 µg/mL | 27% | 0.016 µg/mL | > 50 mg/kg | 2 µg/mL | 4% | 14 µg·h/mL | 600 ng/mL | 23.7 mg/kg | 0.13 µg/mL | 0.016 µg/mL | 0.06 µg/mL | 4.6% | AUC (Canis familiaris [8]): 7.3 µg·h/mL; half-life [10]: 109 min; Cmax [23]: 8000 ng/mL; ED50 (Staphylococcus aureus [15]): 26.4 mg/kg; half-life (in vivo [19]): 420 min; S: 370 µg/mL; Cmax (in vivo [21]; blood): 1000 ng/mL; AUC (Mus musculus [22]): 0.6 µg·h/mL
